# pIC50: −log10 of the molar value. Where “and” joins values, the source holds several entries; their conditions need not be identical. Equal values may be shown once.
# Assays:
# Canis familiaris [1] = assay: Decrease in thrombus weight in anesthetized dog coronary artery; assay type: functional, Canis lupus familiaris
# In short: (§1)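 Pentobarbital-anesthetized (32 mg/kg iv), ventilated dogs, allowed 30 min to stabilize. Continuous infusion of compound (1.0, 3.0 or 10.0 μg/kg/min) or saline began 15 min before 50 μA current was applied to an intraluminal electrode in the circumflex coronary artery. After 60 min of stimulation the animals were euthanized and the thrombus dissected and weighed. One treatment per animal.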
# Canis familiaris [2] = assay: (§2) Percentage increase in left ventricular contractility in anesthetized dog; assay type: functional, Canis lupus familiaris, Heart left ventricle
# Canis familiaris [3] = assay: Hemodynamic activity in anesthetized dog as percent change from baseline (2271 mmHg/s) in left ventricular myocardial activity at 0.1 mg/kg administered intravenously; assay type: functional, Canis lupus familiaris, Heart left ventricle; conditions: route intravenous
# Canis familiaris [4] = assay: Hemodynamic activity in anesthetized dog as percent change in fore limb resistance from baseline (2.77 mmHg/mL/min) at 0.1 mg/kg administered intravenously; assay type: functional, Canis lupus familiaris; conditions: route intravenous
# In short: (§3)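 Acutely instrumented anesthetized dogs (n = 6), 30-min control period. Compound in 0.9% saline, or dilute HCl diluted with saline, at 0.1 mL/kg iv over 1 min. At least four ascending half-log doses, 10 min apart, one compound per animal. Recorded: LV dP/dtmax, heart rate, aortic pressure and forelimb resistance. Values are maximum response from control average ± SEM.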
# Homo sapiens [5] = species on record: Homo sapiens; assay: In vitro inhibition of collagen stimulated platelet aggregation in human thrombocyte enriched plasma; assay type: functional
# In short: (§4)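 Human platelet-rich plasma from aspirin/NSAID-free donors, adjusted to 250 000 platelets/μL with platelet-poor plasma. Drug in DMSO/saline (1% DMSO final) was added before ADP or collagen, with doses set by titration. Read-out was aggregation extent (ADP, curve height) or rate (collagen, major slope) as % of saline control.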
# Canis familiaris [6] = assay: Cardiovascular activity in presence of beta-adrenoceptor blockade in dogs as percent change in blood pressure from base line (109/88 mmHg) at 0.01 mg/kg dose given 15 min after nadolol; -10/-13; assay type: functional, Canis lupus familiaris
# Canis familiaris [7] = assay: Cardiovascular activity in presence of beta-adrenoceptor blockade in dogs as percent change in heart rate from base line (136 bpm) at 0.01 mg/kg; assay type: functional, Canis lupus familiaris
# Canis familiaris [8] = assay: Hemodynamic activity in anesthetized dog as percent change in heart rate from baseline (152 bpm) at 0.003 mg/kg administered intravenously; assay type: functional, Canis lupus familiaris; conditions: route intravenous; in short: as §3
# Canis familiaris [9] = assay: Hemodynamic activity in anesthetized dog as percent change in heart rate from baseline (152 bpm) at 0.01 mg/kg administered intravenously; assay type: functional, Canis lupus familiaris; conditions: route intravenous; in short: as §3
# Canis familiaris [10] = assay: Hemodynamic activity in anesthetized dog as percent change in heart rate from baseline (152 bpm) at 0.001 mg/kg administered intravenously; assay type: functional, Canis lupus familiaris; conditions: route intravenous; in short: as §3
# Homo sapiens [11] = species on record: Homo sapiens; assay: In vitro inhibition of ADP stimulated platelet aggregation in human whole blood; assay type: functional
# In short: (§5)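 Human whole blood from aspirin/NSAID-free fasted donors, read by impedance aggregometry 5 min after adding ADP or collagen. Aggregation expressed as % of control (2-6 replicates), plotted against log drug concentration; IC50 obtained by extrapolation.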
# Canis familiaris [12] = species on record: Canis familiaris; assay: Ratio of positive inotropic activity to peripheral Vasodilator activity in dogs; assay type: functional, Canis lupus familiaris
# In short: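 Inotropic ED20 is the iv bolus dose giving a 20% rise in dP/dtmax in anesthetized dogs. Vasodilator ED20 is the bolus dose into the brachial cannula of a constant-flow perfused forelimb (pentobarbital 30 mg/kg iv then 3.0 mg/kg/h, heparinized) giving a 20% fall in perfusion pressure. Each ED20 was taken from its dose-response curve; the ratio is PI/PV.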
# Canis familiaris [13] = assay: Cardiovascular activity in presence of beta-adrenoceptor blockade in dogs as percent change in forelimb vascular resistance from base line (4.71 mmHg/mL/min) at 0.01 mg/kg before nadolol administration
# Canis familiaris [14] = assay: Hemodynamic activity in anesthetized dog as percent change in left ventricular myocardial activity from baseline (2271 mmHg/s) at 0.001 mg/kg administered intravenously; assay type: functional, Canis lupus familiaris, Heart left ventricle; conditions: route intravenous; in short: as §3
# Canis familiaris [15] = assay: Hemodynamic activity in anesthetized dog as percent change in fore limb resistance from baseline (2.77 mmHg/mL/min) at 0.01 mg/kg administered intravenously; assay type: functional, Canis lupus familiaris; conditions: route intravenous; in short: as §3
# Canis familiaris [16] = assay: Hemodynamic activity in anesthetized dog as percent change in blood pressure from baseline (123 mmHg) at 0.001 mg/kg administered intravenously; assay type: functional, Canis lupus familiaris; conditions: route intravenous; in short: as §3
# Canis familiaris [17] = assay: Hemodynamic activity in anesthetized dog as percent change in blood pressure from baseline (123 mmHg) at 0.01 mg/kg administered intravenously; assay type: functional, Canis lupus familiaris; conditions: route intravenous; in short: as §3
# Canis familiaris [18] = assay: Hemodynamic activity in anesthetized dog as percent change in fore limb resistance from baseline (2.77 mmHg/mL/min) at 0.3 mg/kg administered intravenously; assay type: functional, Canis lupus familiaris; conditions: route intravenous; in short: as §3
# Homo sapiens [19] = species on record: Homo sapiens; assay: In vitro inhibition of collagen stimulated platelet aggregation in human whole blood; assay type: functional; in short: as §5
# Canis familiaris [20] = assay: Hemodynamic activity in anesthetized dog as percent change in left ventricular myocardial activity from baseline (2271 mmHg/s) at 0.03 mg/kg administered intravenously; assay type: functional, Canis lupus familiaris, Heart left ventricle; conditions: route intravenous; in short: as §3
# Canis familiaris [21] = assay: Hemodynamic activity in anesthetized dog as percent change in blood pressure from baseline (123 mmHg) at 0.003 mg/kg administered intravenously; assay type: functional, Canis lupus familiaris; conditions: route intravenous; in short: as §3
# Canis familiaris [22] = assay: Hemodynamic activity in anesthetized dog as percent change in blood pressure from baseline (123 mmHg) at 0.03 mg/kg administered intravenously; assay type: functional, Canis lupus familiaris; conditions: route intravenous; in short: as §3
# Canis familiaris [23] = assay: Hemodynamic activity in anesthetized dog as percent change in heart rate from baseline (152 bpm) at 0.03 mg/kg administered intravenously; assay type: functional, Canis lupus familiaris; conditions: route intravenous; in short: as §3
# Canis familiaris [24] = assay: Cardiovascular activity in presence of beta-adrenoceptor blockade in dogs as percent change in forelimb vascular resistance from base line (5.23 mmHg/mL/min) at 0.01 mg/kg given 15 min after nadolol; assay type: functional, Canis lupus familiaris
# Canis familiaris [25] = assay: Hemodynamic activity in anesthetized dog as percent change in blood pressure from baseline (123 mmHg) at 0.1 mg/kg administered intravenously; assay type: functional, Canis lupus familiaris; conditions: route intravenous; in short: as §3
# Canis familiaris [26] = assay: Cardiovascular activity in presence of beta-adrenoceptor blockade in dogs as percent change in blood pressure from base line (116/94 mmHg) at 0.01 mg/kg dose before nadolol administration; -9/-11
# Canis familiaris [27] = species on record: Canis familiaris; assay: 50% increase in myocardial contractility (dP/dT max) in dogs; assay type: functional, Canis lupus familiaris, Myocardium; in short: as §3
# Canis familiaris [28] = assay: Hemodynamic activity in anesthetized dog as percent change in left ventricular myocardial activity from baseline (2271 mmHg/s) at 0.003 mg/kg administered intravenously; assay type: functional, Canis lupus familiaris, Heart left ventricle; conditions: route intravenous; in short: as §3
# Homo sapiens [29] = species on record: Homo sapiens; assay: In vitro inhibition of ADP stimulated platelet aggregation in human thrombocyte enriched plasma; assay type: functional; in short: as §4
# Canis familiaris [30] = assay: Weight of thrombus after 60 min of 1 ug/kg/min; assay type: functional, Canis lupus familiaris; in short: as §1
# Canis familiaris [31] = assay: Weight of thrombus after 60 min of 3 ug/kg/min; assay type: functional, Canis lupus familiaris
# In short: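 Anesthetized adult dogs were given sodium pentobarbital (32 mg/kg iv), intubated and artificially respired, then allowed 30 min to stabilize after surgery. Circumflex coronary thrombosis was induced by delivering 50 μA through an intraluminal silver-coated copper electrode, which denuded the endothelium. Continuous drug or saline infusion began 15 min before current onset and ran throughout, with one treatment per animal. After 60 min of stimulation the thrombus was dissected and weighed.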
# Canis familiaris [32] = assay: Hemodynamic activity in anesthetized dog as percent change in blood pressure from baseline (123 mmHg) at 0.3 mg/kg administered intravenously; assay type: functional, Canis lupus familiaris; conditions: route intravenous; in short: as §3
# Canis familiaris [33] = assay: as §2; assay type: functional, Canis lupus familiaris, Heart left ventricle; remark: listed apart in the source
# Canis familiaris [34] = assay: Cardiovascular activity in presence of beta-adrenoceptor blockade in dogs as percent change in heart rate from base line (121 bpm) at 0.01 mg/kg; assay type: functional, Canis lupus familiaris
smiles,measurement,setting,value
CC1CC(=O)NN=C1/C=C/c1ccc(-n2ccnc2)cc1.Cl (centres undefined),Inhibition,Canis familiaris [1],40%
same,Increase,Canis familiaris [2],19%
same,Change,Canis familiaris [3],134%
same,Change,Canis familiaris [4],-58%
same,pIC50,Homo sapiens [5],7.52
same,Change,Canis familiaris [6],-10%
same,Change,Canis familiaris [7],18%
same,Change,Canis familiaris [8],5%
same,Change,Canis familiaris [9],12%
same,Change,Canis familiaris [10],0.2%
same,pIC50,Homo sapiens [11],7.05
same,Ratio,Canis familiaris [12],1.29
same,Change,Canis familiaris [13],-19%
same,Change,Canis familiaris [14],2%
same,Change,Canis familiaris [15],-36%
same,Change,Canis familiaris [16],-2%
same,Change,Canis familiaris [17],-13%
same,Change,Canis familiaris [18],-54%
same,pIC50,Homo sapiens [19],8.82
same,Change,Canis familiaris [20],117%
same,Change,Canis familiaris [21],-5%
same,Change,Canis familiaris [22],-24%
same,Change,Canis familiaris [23],23%
same,Change,Canis familiaris [24],-13%
same,Change,Canis familiaris [25],-35%
same,Change,Canis familiaris [26],-9%
same,Dose,Canis familiaris [27],8 µg/kg
same,Change,Canis familiaris [28],19%
same,pIC50,Homo sapiens [29],6.52
same,Thrombus weight,Canis familiaris [30],10.7 mg
same,Thrombus weight,Canis familiaris [31],6.3 mg
same,Change,Canis familiaris [32],-40%
same,Increase,Canis familiaris [33],77% and 103%
same,Change,Canis familiaris [34],6%

# Source: ChEMBL document CHEMBL1124387, “Cardiotonic agents. 9. Synthesis and biological evaluation of a series of (E)-4,5-dihydro-6-[2-[4-(1H-imidazol-1-yl)phenyl]ethenyl]-3 (2H)-pyridazinones: a novel class of compounds with positive inotropic, antithrombotic, and vasodilatory activities for the treatment of congestive heart failure” (J Med Chem, 1989)
